The record followed here is ChEMBL document CHEMBL2034908, “Isoxazolo(aza)naphthoquinones: a new class of cytotoxic Hsp90 inhibitors” (Eur J Med Chem, 2012).

Assay [1] is described as follows: Binding affinity to Hsp90 after 4 hrs by GM-FITC based fluorescence polarization assay. The method in brief: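 Commercial Hsp90 at 30 nM was mixed with GM-FITC tracer at 5 nM and serially diluted compound. Buffer: 20 mM HEPES(K) pH 7.3, 50 mM KCl, 5 mM MgCl2, 20 mM Na2MoO4, 0.01% NP40, with fresh 0.1 mg/ml bovine gamma globulin and 2 mM DTT. Shaken 4 h at 4 °C, then FP read in mP. IC50 is the concentration displacing 50% of tracer, from triplicate wells by nonlinear least-squares fit.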
(In general: Fluorescence polarisation rises when a labelled molecule tumbles more slowly, as on binding a larger partner.)

For assay [2], the target named is T1, Heat shock protein HSP90 (Homo sapiens) (UniProt P07900+P08238). In words: Inhibition of Hsp90 in human A431 cells assessed as up-regulation of Hsp70 in human A431 cells after 24 hrs by Western blotting analysis. The following applies: A-431. The assay is classed as cell-based. The method in brief: (§1)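 Cells were treated 24 h with drug freshly made in DMSO and diluted in medium with 10% FBS. Where a single level was used, it was 22 nM. Lysates: cells rinsed twice in ice-cold PBS with 0.1 mM orthovanadate, then lysed in hot sample buffer. Protein was quantified by BCA, run on SDS-PAGE and blotted to nitrocellulose. Detection used HRP secondary antibodies and chemiluminescence, with actin as loading control.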
Background: Immunoblotting shows a protein as a band on a membrane.

The target of assay [3] is T1, Heat shock protein HSP90 (Homo sapiens). Briefly: Inhibition of Hsp90 in human A431 cells assessed as down-regulation of Cdk4 expression after 24 hrs by Western blotting analysis. In kind it is cell-based. Particulars: A-431. The method in brief: as §1
Assay [4] in a line: Cytotoxicity against human STO cells after 72 hrs. In kind it is functional, cell-based. The method in brief:
(§2)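 Compounds were dissolved fresh in DMSO and diluted in culture medium. Cells were exposed for 72 h at 37 °C in medium with 10% heat-inactivated FBS under 5% CO2. IC50 reported ± SD. STO cells were grown in 50/50 DMEM-Ham's F12 with 10% FBS and 2 mM L-Gln.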

Assay [5] has as its system A-431. In words: Cytotoxicity against human A431 cells after 72 hrs. In kind it is functional, cell-based. Particulars: A-431, 72 h.
Assay [6] deals with T1, Heat shock protein HSP90 (Homo sapiens). In words: Inhibition of Hsp90 in human A431 cells assessed as down-regulation of Akt expression after 24 hrs by Western blotting analysis. The assay is classed as cell-based. Particulars: A-431. The method in brief: as §1
Assay [7] has the same target. In words: Inhibition of Hsp90 in human A431 cells assessed as down-regulation of survivin expression after 24 hrs by Western blotting analysis. In kind it is cell-based. The following applies: A-431. The method in brief:
as §1

A further assay concerns NCI-H460. In words: Cytotoxicity against human NCI-H460 cells after 72 hrs. In kind it is functional, cell-based. The following applies: NCI-H460, 72 h. The method in brief:
as §2

In assay [8] the target is T1, Heat shock protein HSP90 (Homo sapiens). In words: Inhibition of Hsp90 in human A431 cells assessed as down-regulation of EGFR expression after 24 hrs by Western blotting analysis. In kind it is cell-based. The following applies: A-431. Put shortly: as §1
For assay [9] the target is unchanged. In words: Inhibition of Hsp90 in human STO cells assessed as down-regulation of Cdk4 expression at 22 nM after 24 hrs by Western blotting analysis. The assay is classed as cell-based. The method in brief: as §1
Assay [10] has the same target. In words: Inhibition of Hsp90 in human STO cells assessed as down-regulation of survivin expression at 22 nM after 24 hrs by Western blotting analysis. The assay is classed as cell-based. The method in brief:
as §1

Assay [11] shares this target. Briefly: Inhibition of Hsp90 in human A431 cells assessed as down-regulation of Raf expression at 22 nM after 24 hrs by Western blotting analysis. In kind it is cell-based. Particulars: A-431. Put shortly:
as §1

For assay [12] the target is unchanged. Briefly: Inhibition of Hsp90 in human STO cells assessed as down-regulation of Raf expression at 22 nM after 24 hrs by Western blotting analysis. In kind it is cell-based. Put shortly:
as §1

Assay [13] shares this target. In words: Inhibition of Hsp90 in human A431 cells assessed as down-regulation of EGFR expression at 22 nM after 24 hrs by Western blotting analysis. In kind it is cell-based. Particulars: A-431. The method in brief: as §1
Assay [14] has the same target. Briefly: Inhibition of Hsp90 in human A431 cells assessed as down-regulation of survivin expression at 22 nM after 24 hrs by Western blotting analysis. The assay is classed as cell-based. The following applies: A-431. Put shortly: as §1
Assay [15] relates to A-431. Briefly: Antitumor activity against human A431 cells xenografted in athymic nude Swiss mouse assessed as tumor growth inhibition at 10 mg/kg, po qd for 4 days per week for 3 weeks. Particulars: read-out: GI. In kind it is functional. Put shortly: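 Female athymic Swiss nude mice, 8–10 weeks old, bearing A431 squamous carcinoma xenografts. Drug dissolved in physiologic saline and given orally at 10 mg/kg, qdx4d/week for 3 weeks. Dosing started when tumours were just palpable. Tumour growth inhibition was assessed.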

Assay [16] deals with T1, Heat shock protein HSP90 (Homo sapiens). In words: Inhibition of Hsp90 in human A431 cells assessed as down-regulation of Cdk4 expression at 22 nM after 24 hrs by Western blotting analysis. In kind it is cell-based. The following applies: A-431. The method in brief: as §1

Each structure is given as a SMILES string. Active and inactive are the calls of the source. The rule behind the calls is not given here.

One may read the IC50 as the concentration that inhibits the measured activity by half. The low end stands for inhibition by little substance, the high end for a need for much substance. For orientation: pIC50 means the negative decadic logarithm of the IC50, by convention in mol/L. The low end stands for a high IC50, the high end for a low IC50. As to `Cl.O=C1c2ccncc2C(=O)c2c(-c3ccc(OCCN4CCOCC4)cc3)noc21`, the half-inhibitory concentration (IC50) in [1] was under 5 nM; in [4], 54 nM; in the assay on A-431 [5], 20 nM; in the assay with NCI-H460 it was 41 nM. In assay [1], the negative logarithm of the IC50 (pIC50) is on record as 8.47. In addition, the inhibition result in assay [2], in assay [3], in [6], in [7] and in assay [8] was “Dose-dependent effect” throughout.
As to `O=C1c2ccccc2C(=O)c2c(-c3cc[n+](Cc4ccccc4)cc3)noc21.[Br-]`, the inhibition entry in [9], in assay [10], in assay [11], in assay [12], in assay [13] and in [14] was “Active” in each case. For the same compound, in [16], the inhibition entry is “Active”. The IC50 in assay [1] is 34 nM; in assay [4], 2.2 nM; in the assay with A-431 [5] it was 1.6 nM; with NCI-H460, 18 nM. Further, in [1], the pIC50 turned out to be 7.47. In addition, the inhibition result in assay [2] was “Dose-dependent effect”. Besides, the inhibition in vivo at 10 mg/kg in the assay on A-431 [15] turned out to be 50%.
